APJ antag = APJ receptor antagonism. inhibition, % at 20 µM. P35414. 330,000 tested, 0.32% active. CHO-K1 APJ beta-arrestin complementation, luminescence;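 active = inhibition above about 40% at 20 µM, limit read from the data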;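 also: cells challenged with 10 nM apelin-13 agonist together with compound; plate controls were apelin-13 plus DMSO wells for no effect and DMSO wells lacking apelin-13 for full effect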
EBI2 block = antagonists of human EBI2 receptor | P32249 | EBI2 beta-arrestin recruitment, luminescence, 7a,25-OHC stimulated | inhibition, % at 5 µM | 360,000 tested, 0.81% active | AID 651636; in the data active = inhibition above about 38%;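 also: enzyme fragment complementation signal reports receptor beta-arrestin coupling in cells; 0% = agonist plus DMSO wells and 100% = wells without agonist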
Target sequence (P32249 whole entry, looked up, the tested form may be a part): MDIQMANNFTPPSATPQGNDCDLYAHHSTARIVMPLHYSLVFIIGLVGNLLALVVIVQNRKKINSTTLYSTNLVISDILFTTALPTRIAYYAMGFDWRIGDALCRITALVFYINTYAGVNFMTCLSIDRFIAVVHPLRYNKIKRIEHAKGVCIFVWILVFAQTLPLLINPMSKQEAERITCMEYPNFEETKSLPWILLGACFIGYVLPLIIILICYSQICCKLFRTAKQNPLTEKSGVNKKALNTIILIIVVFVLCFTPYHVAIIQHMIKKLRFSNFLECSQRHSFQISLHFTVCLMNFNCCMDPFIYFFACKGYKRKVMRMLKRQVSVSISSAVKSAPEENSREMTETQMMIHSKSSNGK
APJ agonist = APJ receptor agonism; CHO-K1 APJ PathHunter beta-arrestin, luminescence; 0% DMSO wells, 100% apelin; 330,000 tested, 0.11% active; AID 2520; P35414; activation, % at 20 µM;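 active = activation more than six SD over the plate average, tested at 20 µM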;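 also: 0% = DMSO alone and 100% = apelin-13 at 10 nM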
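Test system: CHO-K1 APJ beta-arrestin complementation cell line. Amount: cell density 1000 per well. Controls: DMSO negative, 10 nM Apelin-13 positive. Signal: luminescent beta-gal fragment complementation, chemiluminescent substrate. Read-out basis: agonist-driven arrestin binding to APJ. Timing: compound stimulation 90 min at 25 °C, detection 60 min.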
CXCR6 inh = CXCR6 (human) receptor inhibition; O00574; CHO-K1 PathHunter CXCR6 beta-arrestin, luminescence; inhibition, % at 20 µM; 360,000 tested, 0.36% active; in the data active = inhibition above about 34%, passing the limit was not always enough;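 also: antagonist mode with CXCL16 agonist at 10 nM final; 0% = 10 nM CXCL16 with DMSO and 100% = unstimulated wells without agonist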
CCR6 antagonist = CCR6 (human) receptor antagonism. inhibition, % at 20 µM. AID 493098. CHO-K1 CCR6 PathHunter beta-arrestin, luminescence, CCL20-stimulated. P51684. 340,000 tested, 0.49% active;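 active = compounds whose inhibition of the agonist-driven luminescence signal at 20 µM reaches about 50%, limit read from the data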;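 also: cells stimulated with CCL20 at 14 nM final; plate controls were DMSO with CCL20 for no effect and DMSO without agonist for full effect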
APJ antag confirm = APJ receptor antagonism confirmation; AID 2766; shares compounds with APJ antag; 950 tested, 66% active; APJ beta-arrestin recruitment, luminescence, antagonist mode; inhibition, % at 20 µM; in the data active = inhibition above about 50%
The depositor's hits bear a star; · = not tested or not shown. Rows were chosen to be rich in hits. Some 1.5% of all compounds tested hit in one or more screens of this group.

SMILES	APJ antag	EBI2 block	APJ agonist	CXCR6 inh	CCR6 antagonist	APJ antag confirm
O=C(Nc1cc(C(F)(F)F)cc(C(F)(F)F)c1)[C@H]1O[C@@H](n2ccc(=O)[nH]c2=O)[C@H](O)[C@@H]1O	·	-3.6	·	-2.7	·	·
COc1ccc(NC(=O)CSc2nnc(C)n2N)cc1S(=O)(=O)N1CCCCC1	9.8	-7.5	-1.0	-9.3	-4.0	·
Cc1ccc(N=C2C(=O)Nc3c(C)cccc32)cc1	42.6*	11.4	-8.9	18.1	58.2*	94.7*
COc1ccc(/C=C2/C(=O)N(c3ccccc3)N=C2C)cc1	11.7	-0.3	2.4	1.8	10.0	·
Nc1[nH]c2cc([N+](=O)[O-])ccc2c1-c1ccccn1	47.3*	19.7	-6.6	33.9	49.1	99.5*
COC(=O)c1ccc2nc(-c3ccc(C#N)cc3)c(Cc3cccc(Cl)c3)n2c1	·	29.8	·	10.2	·	·
CC(C)=CC(=O)NCc1c(Cl)cccc1-n1cccc1	3.3	-1.1	-2.9	7.3	6.8	·
O=[N+]([O-])c1cccc(N/N=C/c2cc([N+](=O)[O-])ccc2O)c1	46.5*	14.9	-5.7	21.7	45.5	48.8
CC(C)NS(=O)(=O)c1ccc(OCC(=O)N(C)Cc2ccccc2)cc1	-22.2	1.5	-4.5	4.4	7.5	·
COc1cccc(N(CC(=O)N2CCN(C)CC2)S(=O)(=O)c2ccc(C)cc2)c1	14.3	-3.6	-1.9	-4.0	-1.3	·
COc1cc(/C=C(\C#N)C(=O)c2ccc(O)c(O)c2)cc(I)c1O	42.4*	10.4	-6.1	33.0	57.3*	59.9*
O=c1cc2oc3cc(O)c(O)cc3c(-c3ccccc3[N+](=O)[O-])c-2cc1O	60.9*	10.3	-11.5	58.5*	78.2*	105.4*
Cc1nc2scc(-c3ccccc3)c2c(=O)n1N	-4.1	-1.2	-1.4	3.5	6.8	·
COC(=O)CS(=O)(=O)c1nnc([C@H](Cc2ccccc2)NC(=O)OC(C)(C)C)o1	48.4*	-2.2	-3.6	55.5*	77.1*	73.2*
CC(C)Oc1cccc(C(=O)Nc2nnc([C@H]3C[C@H](O)[C@@H](CO)O3)s2)c1	·	-3.5	·	-1.6	·	·
COc1ccc([C@H]2CC(=O)C=C(c3cccc(Br)c3)C2)cc1	8.1	41.0	-3.1	1.7	19.4	·
CC1=NN(c2ccccc2)C(=O)/C1=C/C=C/C=C/N(C)C	64.7*	10.4	-8.5	48.6*	58.4*	91.3*
Cc1ccc(N=C2C(=O)Nc3ccc(Br)cc32)cc1	68.5*	17.1	-15.6	36.2	54.4*	155.9*
COc1cc(/C=C2/C(=O)N(c3cccc(Br)c3)N=C2C)cc(OC)c1O	53.7*	28.3	-9.6	58.7*	71.6*	82.2*
CCCn1c(N)c(C(=O)CSc2ncn[nH]2)c(=O)n(C)c1=O	11.0	-5.7	-0.6	-5.7	6.8	·
O=S(=O)(N/N=C\c1ccc(-c2ccccc2Cl)o1)c1ccccc1	58.7*	13.5	-12.2	16.3	45.6	58.7*
O=C(CCc1ccccc1)OCC(=O)c1cccc([N+](=O)[O-])c1	65.5*	8.1	-8.1	16.0	42.5	64.1*
CCOC1=C2CN(S(=O)(=O)c3ccc(C)cc3)[C@H](c3ccccc3)C[C@H]2[C@H]2C(=O)N(c3ccccc3)C(=O)[C@H]2C1	·	-2.1	·	-2.8	·	·
Cc1ccc2nc(C)cc(C(=O)OCC(=O)c3ccc(Cl)c([N+](=O)[O-])c3)c2c1	86.3*	20.8	-22.0	59.0*	102.0*	126.4*
COC(=O)C(CC(C)C)NC(=O)C(Cc1ccccc1)NC(=O)C1CCCN1C(=O)OC(C)(C)C (stereo not drawn)	48.5*	6.1	-6.1	36.2	52.1*	37.3
SMILES	APJ antag	EBI2 block	APJ agonist	CXCR6 inh	CCR6 antagonist	APJ antag confirm
Cn1c(=O)c2cc3ccccc3nc2n(C)c1=O	16.3	0.8	-6.6	-1.0	-8.4	·
CCOc1cc(/C=C2\SC(=O)N(CC(=O)Nc3ccccc3F)C2=O)cc([N+](=O)[O-])c1O	54.0*	5.5	-7.2	27.6	39.6	78.6*
CCn1c(O)c(N=Nc2ccc3ccccc3n2)c2ccccc21	12.7	29.2	-2.4	4.5	13.2	·
O=C(CNc1cccc(Cl)c1)c1ccc(Cl)cc1	72.7*	24.9	-15.8	40.8*	46.9	90.9*
CN(/N=C/c1cc([N+](=O)[O-])ccc1O)c1ccccc1	41.8*	13.1	-8.2	48.5*	63.6*	62.7*
Cc1ccc2c(c1)-c1c(cnn1CC(=O)NC(C)CCc1ccco1)CO2 (stereo not drawn)	17.7	9.0	-3.4	11.6	1.4	·
COc1cccc(N=C2NC(=O)/C(=C/c3cc([N+](=O)[O-])ccc3O)S2)c1	41.4*	16.1	-8.0	25.6	34.6	52.0*
CC([NH2+][O-])C(C)(C)NO (stereo not drawn)	46.6*	6.0	-4.6	30.3	50.5*	33.2
Cc1ccc(-c2cc(-c3ccccc3)nc(NN)n2)cc1	77.9*	11.1	-15.5	29.0	64.5*	140.0*
Cc1ccccc1C(=O)N1CCC[C@@H]1C(=O)N1CCC[C@H]1C(=O)NCc1ccncc1	·	-5.2	·	-5.9	·	·
c1csc(-c2nc(N3CCOCC3)c3ccccc3n2)c1	-1.5	8.1	-0.9	7.7	16.3	·
Cc1ccc(C(=O)CNc2ccc(C)c(Cl)c2)cc1	63.6*	34.6	-7.8	22.4	60.5*	93.1*
Cc1ccc(NCC(=O)c2ccccc2)cc1Cl	94.2*	23.5	-16.8	49.2*	73.0*	100.6*
CCOC(=O)c1ccc(-c2ccc3c(c2)CCC3)nc1C	3.1	3.6	1.2	-4.8	14.5	·
CCN(CC)S(=O)(=O)c1cccc(N=Nc2c(O)c3ccccc3oc2=O)c1	40.3*	20.7	-5.5	28.8	58.9*	49.9
Nc1[nH]c(C(=O)c2ccccc2)c(-c2ccccc2Cl)c1C(=O)c1ccccc1	·	-7.5	·	13.8	·	·
COc1cc(C(=O)N2CCN(c3cccc(C)c3C)CC2)cc(OC)c1OC	49.8*	-0.6	-4.2	4.1	-1.6	5.3
COc1ccc(CCC(=O)N2CCN(c3ccc([N+](=O)[O-])cc3)CC2)cc1OC	1.4	9.5	-1.3	-1.8	2.6	·
CCOC(=O)C1(Cc2ccc(OC)cc2)CCN(C(=O)CCc2cnccn2)CC1	6.9	-6.3	0.4	-3.6	-3.6	·
CCOc1cc(/C=C2/SC(=S)N(CC3CCCO3)C2=O)ccc1O (stereo not drawn)	48.4*	9.1	-6.7	50.9*	66.6*	101.5*
CS(=O)(=O)c1ncc(Cl)c(C(=O)Nc2ccc(N3CCOCC3)cc2)n1	22.2	2.2	-0.3	25.1	44.1	·
COC1=C(N)C(=O)c2nc(C)ccc2C1=O	·	-40.3	·	-15.5	-13.0	·
